# Reference: BindingDB's records for doi:10.1016/j.bmc.2009.05.079 (Universidad De Valencia, 2009)
# Biological target: D(2) dopamine receptor (Rattus norvegicus, UniProt P61169)
# Assay: Displacement of [3H]raclopride from dopamine D2 receptor in Wistar rat striatal membrane by liquid scintillation counting
# Summary of the method: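 Female Wistar rat striatal membranes were washed at 49,000g and resuspended in Tris-ions buffer, pH 7.4. [3H]-raclopride displacement was read by filtration, cold-buffer washes and scintillation counting. Ki was derived using KD 1,25 nM; 3–6 independent determinations in duplicate, mean SEM.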
# Chain of D(2) dopamine receptor (P61169 whole entry): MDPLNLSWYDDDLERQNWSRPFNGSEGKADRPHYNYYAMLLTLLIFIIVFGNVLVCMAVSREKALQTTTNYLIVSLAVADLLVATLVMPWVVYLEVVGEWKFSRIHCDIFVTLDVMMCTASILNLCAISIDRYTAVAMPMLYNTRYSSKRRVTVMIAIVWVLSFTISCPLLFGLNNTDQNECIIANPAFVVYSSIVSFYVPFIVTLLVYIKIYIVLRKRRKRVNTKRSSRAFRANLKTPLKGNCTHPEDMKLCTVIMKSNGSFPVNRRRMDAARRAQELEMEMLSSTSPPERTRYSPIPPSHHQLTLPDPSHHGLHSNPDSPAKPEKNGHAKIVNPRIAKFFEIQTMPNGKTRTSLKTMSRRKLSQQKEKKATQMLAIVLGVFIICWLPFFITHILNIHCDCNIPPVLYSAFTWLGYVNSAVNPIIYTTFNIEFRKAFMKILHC
compound,measurement,value
"CCCCC1NCCc2cc(Cl)c(O)cc21 (stereo unspecified) [1-Butyl-6-chloro-7-hydroxy-1,2,3,4-tetrahydroisoquinoline]",Ki,76 nM
